From publication PMC4301073 (ACS Chemical Biology, 2014)
Converted amounts (≈) assume the structure as drawn.

Legend:
HK853 [1] = molecular target: T1, HK853 (Thermotoga maritima, UniProt Q9WZV7); test: High-throughput primary FP screen for displacement of ADP-BODIPY; type: binding; details: 20 μM compound
T1 sequence (Q9WZV7 232-489): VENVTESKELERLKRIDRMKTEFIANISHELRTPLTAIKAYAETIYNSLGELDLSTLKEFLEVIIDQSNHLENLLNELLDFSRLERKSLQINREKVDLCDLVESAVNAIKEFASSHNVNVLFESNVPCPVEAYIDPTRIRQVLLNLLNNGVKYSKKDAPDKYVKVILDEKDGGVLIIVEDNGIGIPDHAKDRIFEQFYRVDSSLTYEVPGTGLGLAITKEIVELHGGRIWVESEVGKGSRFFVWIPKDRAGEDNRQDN

HK853 [2] = molecular target: T1, HK853; test: Control FP competition; type: binding
How it was run: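 Competition format: 25 μM HK853 plus 10 nM ADP-BODIPY probe with 0–1000 μM competing nucleotide and 5% (v/v) DMSO, in 50 mM Tris-HCl pH 7.8, 200 mM KCl, 5 mM MgCl2. Incubation and FP read as for binding, in triplicate. FP plotted against log molar competitor; IC50 from four-parameter logistic fit.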

HK853 [3] = molecular target: T1, HK853; test: Inhibition of HK853 autophosphorylation activity; type: biochemical
VicK = molecular target: T2, VicK (Streptococcus pneumoniae, UniProt Q8DPL8); test: Inhibition of VicK activity; type: biochemical
T2 sequence (Q8DPL8 36-449 limits assumed): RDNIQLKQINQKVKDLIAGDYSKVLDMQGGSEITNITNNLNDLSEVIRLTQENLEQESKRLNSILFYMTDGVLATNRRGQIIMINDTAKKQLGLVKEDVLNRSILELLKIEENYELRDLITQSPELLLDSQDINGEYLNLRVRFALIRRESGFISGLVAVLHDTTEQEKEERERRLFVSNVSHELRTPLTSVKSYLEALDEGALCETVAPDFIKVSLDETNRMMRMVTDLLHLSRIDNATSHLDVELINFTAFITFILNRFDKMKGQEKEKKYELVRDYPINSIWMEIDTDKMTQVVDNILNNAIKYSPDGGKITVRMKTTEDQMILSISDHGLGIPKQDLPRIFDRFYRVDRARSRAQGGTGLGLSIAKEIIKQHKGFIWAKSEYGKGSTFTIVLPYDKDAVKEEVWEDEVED
How it was run: (§1)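 Enzyme (VicK 2 μM; for CheA, 2 μM CheA plus 6 μM CheW) preincubated with test compound 30 min RT, then radioactive ATP mix added. Final: 3 μM ATP [γ-33P] (20 Ci mmol–1), 5% DMSO, 0.1% Triton X-100 in reaction buffer, pH 7.8. Reacted 30 min RT, quenched in SDS loading buffer, run on SDS-PAGE. Radioactive band density normalised to no-inhibitor control; IC50 from four-parameter logistic fit.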

CheA = molecular target: T3, CheA (Escherichia coli, UniProt P07363); test: Inhibition of CheA activity; type: biochemical
T3 sequence (P07363 1-654): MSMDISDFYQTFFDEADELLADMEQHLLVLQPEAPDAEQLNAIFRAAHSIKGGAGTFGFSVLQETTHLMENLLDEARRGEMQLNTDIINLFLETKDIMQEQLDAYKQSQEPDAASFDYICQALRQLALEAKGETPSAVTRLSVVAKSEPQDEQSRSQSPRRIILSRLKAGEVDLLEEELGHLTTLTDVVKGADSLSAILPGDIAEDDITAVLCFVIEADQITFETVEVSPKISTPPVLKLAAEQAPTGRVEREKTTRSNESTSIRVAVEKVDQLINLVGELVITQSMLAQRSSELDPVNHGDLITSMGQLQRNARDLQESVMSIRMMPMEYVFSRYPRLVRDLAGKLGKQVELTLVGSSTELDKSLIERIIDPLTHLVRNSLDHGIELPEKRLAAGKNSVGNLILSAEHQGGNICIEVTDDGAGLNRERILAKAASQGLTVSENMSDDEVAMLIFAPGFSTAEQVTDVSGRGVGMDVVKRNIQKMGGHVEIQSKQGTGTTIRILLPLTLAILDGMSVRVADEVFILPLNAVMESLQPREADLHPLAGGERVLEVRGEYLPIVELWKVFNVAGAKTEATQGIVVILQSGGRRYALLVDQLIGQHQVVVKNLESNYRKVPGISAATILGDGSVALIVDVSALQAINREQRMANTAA
How it was run: as §1

E. coli DC2 = test: Broth microdilution antimicrobial testing; type: cell-based, Escherichia coli; details: for MIC: Escherichia coli, DC2, 20 h, read-out: MIC values E. coli DC2
How it was run: (§2)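 Serial dilutions in Mueller-Hinton Broth 2, inoculated at 5 × 10^5 cfu/mL; wells ≤5% DMSO. Growth, sterility, DMSO and known-antibiotic controls included; inoculum count checked by plating on MHB 2 agar. Incubated 20 h at 37 °C. MIC taken as lowest concentration with no growth visible to unaided eye.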

B. subtilis 3610 = test: Broth microdilution antimicrobial testing; type: cell-based, Bacillus subtilis; details: for MIC: Bacillus subtilis, 3610, 20 h, read-out: MIC values B. subtilis 3610; for MIC values B. subtilis 3610: n = 2
How it was run: as §2

Vero 76 cells = test: Cytotoxicity testing; type: cell-based, African green monkey; details: DMSO control, n = 2
four HK proteins = details: cited from earlier work
PhoQ = details: cited from earlier work

C=CCNC1=C2C[C@@H](C)C[C@H](OC)[C@H](O)[C@@H](C)/C=C(\C)[C@H](OC(N)=O)[C@@H](OC)/C=C\C=C(/C)C(=O)NC(=CC1=O)C2=O [17-AAG]
displacement of ADP-BODIPY (1) in primary screening (HTS) (HK853 [1]): failed to displace ADP-BODIPY (1)

Nc1ncnc2c1ncn2[C@@H]1O[C@H](COP(=O)(O)OP(=O)(O)O)[C@@H](O)[C@H]1O [ADP (3), adenosine diphosphate]
IC50 (HK853 [2]): 27.7 ± 0.9 µM
IC50 (HK853 [3]): 2.57 µM
increased potency over AMP (9) (HK853 [3]; from Table 1 IC50 values of HK inhibition): more than 300 fold
IC50 (VicK): 4.81 µM
IC50 (CheA): 21.5 µM

Nc1ncnc2c1ncn2[C@@H]1O[C@H](COP(=O)(O)OP(=O)(O)OP(=O)(O)O)[C@@H](O)[C@H]1O [ATP (2), adenosine triphosphate]
IC50 (HK853 [2]): 23 ± 1.1 µM

Nc1nc2ccc(OC(F)(F)F)cc2s1 [Compound 12, riluzole]
IC50 (VicK): 618 µM
IC50 (CheA): 1340 µM
MIC (E. coli DC2): 128 µg/mL (≈ 547 µM)
MIC (B. subtilis 3610): 293 µg/mL (≈ 1250 µM)

O=c1cc(-c2ccc(O)c(O)c2)oc2cc(O)cc(O)c12 [Compound 15, luteolin]
IC50 (HK853 [3]): 15.1 µM
IC50 (VicK): 216 µM
MIC (E. coli DC2): 8 µg/mL (≈ 27.9 µM)
MIC (B. subtilis 3610): > 128 µg/mL

C[S+](C)[O-] [DMSO, dimethyl sulfoxide]
MIC values E. coli DC2 (E. coli DC2; DMSO control, n = 2): 10–20% (v/v)
MIC values B. subtilis 3610 (B. subtilis 3610; DMSO control): 20% (v/v)
CC50 Vero 76 Cells (Vero 76 cells): >0.5% (v/v)

O=c1c(-c2ccc(O)cc2)coc2cc(O)cc(O)c12 [Genistein, genistein]
inhibition of HK853 activity in follow-up assays (HK853 [3]; Supporting Information Table 1, n=1): slight inhibition

N#Cc1c(N)nc2sc(C(=O)Nc3ccc(Br)cc3)c(N)c2c1-c1ccccc1 [TEP, 3,6-diamino-5-cyano-4-phenylthieno[2,3-b]pyridine-2-carboxylic acid (4-bromo-phenyl)-amide]
IC50 values (four HK proteins): low micromolar range

Nc1ncnc2nc[nH]c12 [adenine (10), adenine]
IC50 (HK853 [3]): 463 µM

CC1(C)S[C@@H]2[C@H](NC(=O)[C@H](N)c3ccccc3)C(=O)N2[C@H]1C(=O)O [ampicillin]
MIC (E. coli DC2): 0.25 µg/mL (≈ 0.715 µM)

O=C(N[C@H](CO)[C@H](O)c1ccc([N+](=O)[O-])cc1)C(Cl)Cl [chloramphenicol]
MIC (E. coli DC2): 0.5 to 1 µg/mL (≈ 1.55 to 3.09 µM)
MIC (B. subtilis 3610): 2 to 4 µg/mL (≈ 6.19 to 12.4 µM)

COC1=C2C[C@@H](C)C[C@H](OC)[C@H](O)[C@@H](C)/C=C(\C)[C@H](OC(N)=O)[C@@H](OC)/C=C\C=C(/C)C(=O)NC(=CC1=O)C2=O [geldanamyin]
displacement of ADP-BODIPY (1) in primary screening (HTS) (HK853 [1]): failed to displace ADP-BODIPY (1)

C[C@@H]1C[C@H]2O[C@@H]2/C=C\C=C\C(=O)Cc2c(Cl)c(O)cc(O)c2C(=O)O1 [radicicol]
displacement of ADP-BODIPY (1) in primary screening (HTS) (HK853 [1]): failed to displace ADP-BODIPY (1)
difference in selectivity between Hsp90 and PhoQ (PhoQ): > 30 fold

CN[C@H](CC(C)C)C(=O)N[C@H]1C(=O)N[C@@H](CC(N)=O)C(=O)N[C@H]2C(=O)N[C@H]3C(=O)N[C@H](C(=O)N[C@H](C(=O)O)c4cc(O)cc(O)c4-c4cc3ccc4O)[C@H](O)c3ccc(c(Cl)c3)Oc3cc2cc(c3O[C@@H]2O[C@H](CO)[C@@H](O)[C@H](O)[C@H]2O[C@H]2C[C@](C)(N)[C@H](O)[C@H](C)O2)Oc2ccc(cc2Cl)[C@H]1O [vancomycin]
MIC (B. subtilis 3610): 0.5 µg/mL (≈ 0.345 µM)

penicillin
MIC values B. subtilis 3610 (B. subtilis 3610; 20 h at 37 °C, lowest concentration that inhibited visible growth): ≤0.06–0.5 μg mL^–1
